According to ChEMBL document CHEMBL3763092, “Design and synthesis of pyrrolobenzodiazepine-gallic hybrid agents as p53-dependent and -independent apoptogenic signaling in melanoma cells” (Eur J Med Chem, 2016):
Calls of active or inactive are those of the source. The rule behind the calls is not given here.

Key:
A-375 [1] = assay: Induction of apoptosis in human A375 cells expressing p53 wild type assessed as increase in cleaved caspase-3 levels at 0.5 uM after 24 hrs by western blot analysis; format: functional, cell-based
Procedure, shortened: (§1)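 A375 cells were exposed to 0.5 µM for 24 h, and lysates were immunoblotted with specific antibodies (p53, Cdc25c, p-Chk1, Bcl-xL, PARP, caspase-3). GAPDH served as loading control. Three independent experiments.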

A-375 [2] = assay: Induction of apoptosis in human A375 cells expressing p53 wild type assessed as increase in cleaved PARP levels at 0.5 uM after 24 hrs by western blot analysis; format: functional, cell-based; procedure, shortened: as §1
[3] = Cytotoxicity against p53 knockout human H1299 cells assessed as cell viability at 1 uM after 24 hrs by MTT assay; format: functional; conditions: NCI-H1299, 24 h, read-out: Activity
Procedure, shortened: (§2)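 Cells were exposed to compound at 1 µM for 24 h, then growth and viability were read by MTT assay. Media: A375 in DMEM; RPMI7951 and MCF-7 in MEM; A549 in RPMI1640; H1299 in DMEM-F12; all with 10% FCS and penicillin/streptomycin, at 37 °C and 5% CO2. Fibroblasts came from adult foreskin. DMSO stocks were 10 mM.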

A-375 [4] = assay: Cytotoxicity against human A375 cells expressing p53 wild type assessed as cell viability at 1 uM after 24 hrs by MTT assay; format: functional; conditions: A-375, 24 h, read-out: Activity; procedure, shortened: as §2
A549 = assay: Cytotoxicity against human A549 cells assessed as cell viability at 1 uM after 24 hrs by MTT assay; format: functional; conditions: A549, 24 h, read-out: Activity; procedure, shortened: as §2
MCF7 = assay: Cytotoxicity against human MCF7 cells expressing p53 wild type assessed as cell viability at 1 uM after 24 hrs by MTT assay; format: functional; conditions: MCF7, 24 h, read-out: Activity; procedure, shortened: as §2
A-375 [5] = assay: Induction of apoptosis in human A375 cells expressing p53 wild type assessed as increase in p53 levels at 0.5 uM after 24 hrs by western blot analysis; format: functional, cell-based; procedure, shortened: as §1
[6] = Cytotoxicity against human fibroblast cells expressing p53 wild type assessed as cell viability at 1 uM after 24 hrs by MTT assay; format: cell-based; conditions: read-out: Activity; procedure, shortened: as §2
[7] = Cytotoxicity against human RPMI7951 cells expressing p53 mutant assessed as cell viability at 1 uM after 24 hrs by MTT assay; format: functional; conditions: RPMI-7951, 24 h, read-out: Activity; procedure, shortened: as §2
A-375 [8] = assay: Induction of apoptosis in human A375 cells expressing p53 wild type assessed as decrease in Bcl-xl levels at 0.5 uM after 24 hrs by western blot analysis; format: functional, cell-based; procedure, shortened: as §1
A-375 [9] = assay: Induction of apoptosis in human A375 cells expressing p53 wild type assessed as increase release of cytochrome c from mitochondria to cytosol at 0.5 uM after 24 hrs by immunofluorescence analysis; format: functional, cell-based
Procedure, shortened: (§3)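 A375 cells on coverslips (1 × 10^4) were treated with 0.5 µM for 24 h. Cells were fixed in 4% formaldehyde for 5 min at 4 °C, permeabilized with 0.5% Triton X-100, and blocked with 5% BSA at 37 °C for 45 min. Primary antibodies were applied for 1 h at RT: mouse anti-p-ATR and anti-p-ATM 1:1000, anti-8-oxoguanine 1:250, COX IV and cytochrome c 1:1000. Secondary antibodies (rhodamine for 8-oxoguanine) followed for 30 min. DAPI counterstain.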

RPMI-7951 [10] = assay: Induction of apoptosis in human RPMI7951 cells expressing p53 mutant assessed as decrease in lysosomal H+ concentration at 0.5 uM after 24 and 48 hrs by flow cytometric analysis; format: functional, cell-based
Procedure, shortened: (§4)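 Cells were loaded with LysoTracker Green (75 nM) for 15 min at 37 °C before treatment with 0.5 µM for the indicated times. After washing, mean fluorescence was quantified by flow cytometry. For p53 knockdown, A375 cells (6 × 10^4/well, antibiotic-free DMEM) were transfected with 30 nM tp53 siRNA or non-target siRNA using Lipofectamine RNAiMAX and harvested at 24 h.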

A-375 [11] = assay: Induction of DNA damage in human A375 cells expressing p53 wild type assessed as increase in ATR/ATM activation at 0.5 uM after 24 hrs by immuohistochemistry analysis; format: functional, cell-based; procedure, shortened: as §3
B16 [12] = assay: Induction of apoptosis in mouse B16 cells at 0.5 uM after 24 hrs by FITC-annexin V/PI staining based fluorescence microscopy; format: functional, cell-based
Procedure, shortened: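 B16 cells were seeded on coverslips at 3 × 10^5 per well, allowed to attach for 24 h, then exposed to 0.5 µM for 24 h. After PBS washes, cells were stained with annexin V-FITC and PI (plus Hoechst33258) for at least 15 min at RT in the dark and viewed by fluorescence microscopy.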

A-375 [13] = assay: Effect on cell cycle distribution in human A375 cells expressing p53 wild type assessed as number of cells at S-phase at 0.5 uM after 24 hrs by FACS analysis (reference value: 13.8 %); format: functional
RPMI-7951 [14] = assay: Induction of apoptosis in human RPMI7951 cells expressing p53 mutant assessed as increased release of cytochrome c to cytosol at 0.5 uM by immunofluorescent staining analysis; format: functional, cell-based
Procedure, shortened: (§5)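 RPMI7951 cells on coverslips (1 × 10^4) were treated with 0.5 µM for 24 h. Immunofluorescence steps: fixation in 4% formaldehyde, permeabilization with 0.5% Triton X-100, blocking with 5% BSA. Primary antibodies: rabbit anti-cathepsin D and mouse anti-LAMP-1 at 1:500, cytochrome c and COX IV at 1:1000, 1 h at RT. Secondary antibodies for 30 min. DAPI counterstain.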

A-375 [15] = assay: Induction of reactive oxygen species generation in human A375 cells expressing p53 wild type assessed as increase in intracellular H2O2 level at 0.5 uM after 24 hrs by DCFH-DA staining based fluorescence analysis; format: functional, cell-based
Procedure, shortened: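 A375 cells were treated with 0.5 µM for 0, 12 and 24 h and stained with DCFH-DA to detect intracellular H2O2.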

A-375 [16] = assay: Effect on cell cycle distribution in human A375 cells expressing p53 wild type assessed as number of cells at subG1 phase at 0.5 uM after 24 hrs by FACS analysis (reference value: 1 %); format: functional
RPMI-7951 [17] = assay: Induction of apoptosis in human RPMI7951 cells expressing p53 mutant assessed as increased release of cathepsin D to cytosol at 0.5 uM by immunofluorescent staining analysis; format: functional, cell-based; procedure, shortened: as §5
B16 [18] = assay: Antitumor activity against mouse B16 cells xenografted in ICR mouse assessed as decrease in tumor growth administered via interavenous; format: functional, cell-based
Procedure, shortened: (§6)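 Female ICR mice, seven weeks old, inoculated s.c. in the footpad with 1 × 10^6 B16 cells in 20 µl PBS. Once tumors reached a mean diameter of 4-7 mm (day 0), mice were randomized into groups of three and dosed i.v. at 0, 2, 4 mg/kg. Two perpendicular tumor diameters and body weight were taken at least 3 times weekly. T/C% was calculated from relative tumor volume; body weight is expressed as % of day 0. Statistics by t-test.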

RPMI-7951 [19] = assay: Cytotoxicity against human RPMI7951 expressing p53 mutant cells assessed as colony formation at 0.5 uM after 10 days by SRB assay; format: functional, cell-based
Procedure, shortened: (§7)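 Cells were seeded at 100 per well and treated from the second day. Medium containing 0.5 µM agent was renewed every 3 days. After 10 days of treatment, colonies were stained with SRB and photographed. Three independent experiments.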

A-375 [20] = assay: Cytotoxicity against human A375 cells expressing p53 wild type assessed as colony formation at 0.5 uM after 10 days by SRB assay; format: functional, cell-based; procedure, shortened: as §7
A-375 [21] = assay: Induction of apoptosis in human A375 cells expressing p53 wild type assessed as increase in p53 mRNA level by RT- qPCR analysis; format: functional, cell-based; conditions: TDE = time-dependent effect
Procedure, shortened: (§8)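 Quantitative real-time PCR on A375 cells over a time course, measuring p53, bax and bcl-xl mRNA normalized to GAPDH mRNA.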

A-375 [22] = assay: Effect on cell cycle distribution in human A375 cells expressing p53 wild type assessed as number of cells at G2/M phase at 0.5 uM after 24 hrs by FACS analysis (reference value: 12.1 %); format: functional
A-375 [23] = assay: Induction of apoptosis in human A375 cells expressing p53 wild type assessed as lysosomal H+ concentration at 0.5 uM after 24 and 48 hrs by flow cytometric analysis; format: functional, cell-based; procedure, shortened: as §4
A-375 [24] = assay: Induction of apoptosis in human A375 cells expressing p53 wild type assessed as decrease in mitochondrial membrane potential at 0.5 uM after 12 hrs by DiOC6 dye based flow cytometry; format: functional, cell-based
Procedure, shortened: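 A375 cells were treated with 0.5 µM for 0, 12 and 24 h, labeled with DiOC6 and analyzed by flow cytometry. Three independent experiments.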

A-375 [25] = assay: Decrease in Cdc25c level in human A375 cells expressing p53 wild type at 0.5 uM after 24 hrs by western blot analysis; format: functional, cell-based; procedure, shortened: as §1
A-375 [26] = assay: Induction of DNA lesion in human A375 cells expressing p53 wild type assessed as increase in 8-oxoguanine expression at 0.5 uM after 24 hrs by immunohistochemical analysis; format: functional, cell-based; procedure, shortened: as §3
A-375 [27] = assay: Effect on cell cycle distribution in human A375 cells expressing p53 wild type assessed as number of cells at G0/G1 phase at 0.5 uM after 24 hrs by FACS analysis Rvb = 74.1 %); format: functional
A-375 [28] = assay: Induction of apoptosis in human A375 cells expressing p53 wild type assessed as decrease in bcl-xl mRNA level by RT- qPCR analysis; format: functional, cell-based; conditions: TDE = time-dependent effect; procedure, shortened: as §8
RPMI-7951 [29] = assay: Induction of apoptosis in human RPMI7951 cells expressing p53 mutant assessed as PARP cleavage at 0.5 uM after 24 hrs by western blot analysis; format: functional, cell-based
A-375 [30] = assay: Induction of apoptosis in human A375 cells expressing p53 wild type assessed as increase in bax mRNA level by RT- qPCR analysis; format: functional, cell-based; conditions: TDE = time-dependent effect; procedure, shortened: as §8
A-375 [31] = assay: Induction of apoptosis in human A375 cells transfected with siRNA p53 assessed as decrease in lysosomal H+ concentration at 0.5 uM after 24 and 48 hrs by flow cytometric analysis; format: functional, cell-based; procedure, shortened: as §4
Mus musculus = assay: Toxicity in ICR mouse xenografted with mouse B16 cells assessed as change in body weight at 2 to 4 mg/kg, iv; format: organism-based; conditions: in vivo; procedure, shortened: as §6
A-375 [32] = assay: Increase in Chk1 phosphorylation in human A375 cells expressing p53 wild type at 0.5 uM after 24 hrs by western blot analysis; format: functional, cell-based; procedure, shortened: as §1

COc1cc2c(cc1OCCCCCCOc1cc(OC)c(OC)c(OC)c1)N=C[C@@H]1CCCN1C2=O
Activity (A-375 [1]): Active
Activity (A-375 [2]): Active
viability at 1 µM [3]: 90.2%
viability at 1 µM (A-375 [4]): 84.8%
viability at 1 µM (A549): 101%
viability at 1 µM (MCF7): 79%
Activity (A-375 [5]): Active
viability at 24 h, 1 µM [6]: 93.4%
viability at 1 µM [7]: 55.9%
Activity (A-375 [8]): Active

COc1cc2c(cc1OCCCCOc1cc(OC)c(OC)c(OC)c1)N=C[C@@H]1CCCN1C2=O
Activity (A-375 [9]): Active
Activity (RPMI-7951 [10]): Active
Activity (A-375 [1]): Active
Activity (A-375 [11]): Active
Activity (A-375 [2]): Active
viability at 1 µM [3]: 73%
Activity (B16 [12]): Active
Activity (A-375 [13]): 47.9%
Activity (RPMI-7951 [14]): Active
Activity (A-375 [15]): Active
Activity (A-375 [16]): 15.8%
Activity (RPMI-7951 [17]): Active
inhibition (B16 [18]): Dose-dependent effect
inhibition (RPMI-7951 [19]): Active
inhibition (A-375 [20]): Active
Activity (A-375 [21]): tde
Activity (A-375 [22]): 4.8%
Activity (A-375 [23]): inactive
Activity (A-375 [24]): Active
inhibition (A-375 [25]): Active
Activity (A-375 [26]): Active
Activity (A-375 [27]): 32.6%
viability at 1 µM (A-375 [4]): 37.4%
Activity (A-375 [28]): tde
Activity (RPMI-7951 [29]): Active
Activity (A-375 [30]): tde
Activity (A-375 [31]): Active
viability at 1 µM (A549): 77.9%
Activity (Mus musculus): Non-toxic
viability at 1 µM (MCF7): 55.3%
Activity (A-375 [5]): Active
viability at 24 h, 1 µM [6]: 109%
viability at 1 µM [7]: 62.3%
Activity (A-375 [8]): Active
Activity (A-375 [32]): Active

COc1cc2c(cc1OCCCNC(=O)c1cc(OC)c(OC)c(OC)c1)N=C[C@@H]1CCCN1C2=O
viability at 1 µM [3]: 96.4%
viability at 1 µM (A-375 [4]): 82.6%
viability at 1 µM (A549): 96.1%
viability at 1 µM (MCF7): 94.6%
viability at 24 h, 1 µM [6]: 101%
viability at 1 µM [7]: 97.7%

COc1cc2c(cc1OCCCCCNC(=O)c1cc(OC)c(OC)c(OC)c1)N=C[C@@H]1CCCN1C2=O
viability at 1 µM [3]: 96.9%
viability at 1 µM (A-375 [4]): 74.7%
viability at 1 µM (A549): 96.8%
viability at 1 µM (MCF7): 101%
viability at 24 h, 1 µM [6]: 98.7%
viability at 1 µM [7]: 111%
